Data on 10 compounds can be found in article PMC3577957 (Insect biochemistry and molecular biology, 2012).

Molecules are shown by their SMILES. Marks after values point to notes of the source that are not given here. Bounds are passed on as bounds.

For experiment [1], the target named is T1, Hv-mEH1 (Chloridea virescens, UniProt L7R9X8). Description: Fluorescent substrate assay, Hv-mEH1. Type of experiment: biochemical, Heliothis virescens. The following applies: 50 mM Tris-HCl, pH 8.0, 5 μM substrate (25 μM for CMNGC), 100 μM OTFP, 1% DMSO, 0.1 mg ml^−1 BSA, 30°C. In a few lines:
(§1)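 Enzyme was microsomal fraction from High Five cells infected with recombinant baculovirus (MOI 0.5, 27°C, 65 h p.i.), solubilized with 0.5% Triton X-100, and taken as the 163,000 xg supernatant. Enzyme was preincubated 5 min with OTFP before α-cyanoester/carbonate epoxide substrate was added. Fluorescence (ex 330/em 465 nm) was read every 30 s for 10 min. Aldehyde product was quantified against a 6-methoxy-2-naphthaldehyde standard curve. No-OTFP controls measured ester hydrolysis. Quadruplicate wells, ≥3 plates.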

The target in experiment [2] is T2, MsJHEH (Manduca sexta, UniProt Q25489).
T2 sequence (Q25489 1-462): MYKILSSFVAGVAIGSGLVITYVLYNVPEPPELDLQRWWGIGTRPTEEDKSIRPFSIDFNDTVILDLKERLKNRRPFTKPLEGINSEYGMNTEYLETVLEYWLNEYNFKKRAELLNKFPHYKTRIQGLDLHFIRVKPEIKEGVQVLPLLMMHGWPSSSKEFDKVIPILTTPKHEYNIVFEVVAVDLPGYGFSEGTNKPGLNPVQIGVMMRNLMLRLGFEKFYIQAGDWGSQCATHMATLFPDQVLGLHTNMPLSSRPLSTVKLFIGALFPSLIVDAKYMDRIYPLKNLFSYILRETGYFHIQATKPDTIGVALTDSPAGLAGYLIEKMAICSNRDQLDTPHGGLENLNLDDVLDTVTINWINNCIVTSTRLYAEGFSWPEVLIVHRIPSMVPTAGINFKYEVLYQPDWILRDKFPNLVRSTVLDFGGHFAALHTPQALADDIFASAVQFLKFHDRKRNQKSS
Description: Fluorescent substrate assay, MsJHEH. Type of experiment: biochemical. The following applies: 50 mM Tris-HCl, pH 8.0, 5 μM substrate (25 μM for CMNGC), 100 μM OTFP, 1% DMSO, 0.1 mg ml^−1 BSA, 30°C. In a few lines: as §1

Experiment [3] has as its target T3, hmEH (human microsomal EH, EPHX1) (Homo sapiens, UniProt P07099).
T3 sequence (P07099 1-455): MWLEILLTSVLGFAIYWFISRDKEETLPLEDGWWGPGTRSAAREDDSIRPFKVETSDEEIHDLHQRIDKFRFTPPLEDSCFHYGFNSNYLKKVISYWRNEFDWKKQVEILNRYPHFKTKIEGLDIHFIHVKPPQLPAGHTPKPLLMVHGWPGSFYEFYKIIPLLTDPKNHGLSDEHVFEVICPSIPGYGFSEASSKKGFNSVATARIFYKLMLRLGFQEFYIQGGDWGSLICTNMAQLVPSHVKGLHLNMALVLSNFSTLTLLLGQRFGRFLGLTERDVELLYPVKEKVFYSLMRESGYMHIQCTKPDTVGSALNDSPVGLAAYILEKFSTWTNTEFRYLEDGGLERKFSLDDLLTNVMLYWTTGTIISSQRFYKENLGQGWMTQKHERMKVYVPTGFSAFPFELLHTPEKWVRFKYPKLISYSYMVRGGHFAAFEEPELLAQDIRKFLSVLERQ
Description: Fluorescent substrate assay, hmEH. Type of experiment: biochemical. The following applies: 50 mM Tris-HCl, pH 8.0, 5 μM substrate, 100 μM OTFP, 1% DMSO, 0.1 mg ml^−1 BSA, 30°C.

The target of experiment [4] is T1, Hv-mEH1. Nature of the experiment: Partition assay with radiolabeled general epoxide substrates, Hv-mEH1. It is filed as biochemical, Heliothis virescens. To be noted: 100 mM sodium phosphate, pH 8.0, 50 μM substrate, 1% ethanol, 0.1 mg ml^−1 BSA, 30°C; corrected for background hydrolysis. In a few lines:
(§2)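 Microsomal enzyme came from baculovirus-infected High Five cells (MOI 0.5, 65 h p.i., Triton X-100 extract, 163,000 xg supernatant). Partition assay used tritium-labeled cis-stilbene oxide, trans-stilbene oxide or t-DPPO. Enzyme amount was set so at most 15% of substrate was hydrolyzed. Assays were run in triplicate and repeated at least three times. Results are mean ± standard deviation.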

Experiment [5] addresses T2, MsJHEH. Description: Partition assay with radiolabeled general epoxide substrates, MsJHEH. The following applies: 100 mM sodium phosphate, pH 8.0, 50 μM substrate, 1% ethanol, 0.1 mg ml^−1 BSA, 30°C; corrected for background hydrolysis. It is filed as biochemical. In a few lines: as §2
Experiment [6] addresses T3, hmEH (human microsomal EH, EPHX1). To be noted: 25 μM CMNGC; ref Morisseau et al., 2011; cited from earlier work.
The target in experiment [7] is T1, Hv-mEH1. Nature of the experiment: JH III partition assay and kinetic constant determination, Hv-mEH1. It is filed as biochemical, Heliothis virescens. In a few lines: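 Recombinant enzyme expressed in baculovirus-infected High Five cells (MOI 0.5, 27°C, harvested 65 h p.i.). Used the Triton X-100-solubilized microsomal supernatant. Tritiated JH III partition assay at eight concentrations (96 to 11,190 nM), with 1% ethanol and 0.1 mg ml−1 BSA. Ran 5 to 30 min with ≤15% hydrolysis, non-enzymatic background subtracted. KM/Vmax fitted by enzyme kinetics, triplicate, repeated three times.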

For experiment [8], the target named is T2, MsJHEH. The following applies: cited from earlier work.
Experiment [9] deals with Bommo-JHEH. To be noted: ref Zhang et al., 2005; cited from earlier work.

Regarding `CCC[C@@H]1O[C@H]1CC(=O)OC(C#N)c1ccc2cc(OC)ccc2c1` (relative stereo) [MNHE, cyano(2-methoxynaphthalen-6-yl)methyl trans-2-(3-propyloxiran-2-yl)acetate], the “Specific Activity Hv-mEH1 with fluorescent substrates” value in experiment [1] is 1,180 ± 8 nmol min^−1 mg^−1. Further, in experiment [2], the “Specific Activity MsJHEH with fluorescent substrates” value stood at 38 ± 3 nmol/min/mg. Besides, the “Specific Activity hmEH with fluorescent substrates” value in experiment [3] was less than 1.0 nmol/min/mg.
Taken in the same sequence, the figures for `COc1ccc2cc(C(C#N)OC(=O)OC[C@@H]3O[C@H]3c3ccccc3)ccc2c1` (relative stereo) [MNPC, cyano(6-methoxy-naphthalen-2-yl)methyl trans-[(3-phenyloxiran-2-yl)methyl] carbonate] were 816 ± 140 nmol/min/mg, 29 ± 18 nmol/min/mg and less than 1.0 nmol/min/mg.
Take `COc1ccc2cc(C(C#N)OC(=O)C[C@@H]3O[C@H]3c3ccccc3)ccc2c1` (relative stereo) [MNPE, cyano(2-methoxynaphthalen-6-yl)methyl trans-(2-(3-phenyloxiran-2-yl))acetate]: in experiment [1], the “Specific Activity Hv-mEH1 with fluorescent substrates” value is 138 ± 9 nmol/min/mg. Moreover, the “Specific Activity MsJHEH with fluorescent substrates” value in experiment [2] amounted to 8.9 ± 0.4 nmol/min/mg. The “Specific Activity hmEH with fluorescent substrates” value in experiment [3] is less than 1.0 nmol/min/mg.
Regarding `CC[C@@H]1O[C@H]1COC(=O)OC(C#N)c1ccc2cc(OC)ccc2c1` (relative stereo) [MNPEC, cyano-(6-methoxy-naphthalen-2-yl)-methyl trans-((3-ethyl-oxiran-2-yl)methyl) carbonate], the “Specific Activity Hv-mEH1 with fluorescent substrates” value in [1] stood at 122 ± 11 nmol/min/mg. Also, in experiment [2], the “Specific Activity MsJHEH with fluorescent substrates” value was 0.8 ± 0.1 nmol/min/mg. Besides, the “Specific Activity hmEH with fluorescent substrates” value in [3] was less than 1.0 nmol/min/mg.
Consider `c1ccc([C@@H]2O[C@H]2c2ccccc2)cc1` (relative stereo) [t-SO, trans-stilbene oxide], for which, in [4], the “Specific Activity Hv-mEH1” value stood at 0.3 ± 0.01 nmol/min/mg. Also, the “Specific Activity MsJHEH” value in [5] is 2.1 ± 0.3 nmol/min/mg.
Regarding `COc1ccc2cc(C(C#N)OC(=O)OCC3CO3)ccc2c1` (stereo not drawn) [CMNGC, cyano(6-methoxy-naphthalen-2-yl)methyl oxiran-2-ylmethyl carbonate], in experiment [1], the “Specific Activity Hv-mEH1 with fluorescent substrates” value is 0.03 ± 0.001 nmol/min/mg. In addition, the “Specific Activity MsJHEH with fluorescent substrates” value in experiment [2] was 3.3 ± 0.2 nmol/min/mg. In addition, the “Specific Activity hmEH with CMNGC” value in [6] is 25 ± 2 ^b nmol min^−1 mg^−1.
On to `COC(=O)/C=C(\C)CC/C=C(\C)CC[C@H]1OC1(C)C` [JH III, juvenile hormone (JH) III], for which the “specificity constant (kcat/KM ratio) of Hv-mEH1 for JH III” value in experiment [7] is 630 M⁻¹ s⁻¹. Moreover, in experiment [7] (100 mM sodium phosphate, pH 8.0, 30°C, JH III diol formed), the “Vmax of Hv-mEH1 for JH III” value came to 1.7 ± 0.1 nmol/min/mg. In addition, in experiment [7] (calculated using estimated molecular mass of 53.1 kDa), the “kcat of Hv-mEH1 for JH III” value was 0.002 s⁻¹. Moreover, in experiment [8] (ref Severson et al., 2002), the “Vmax of MsJHEH for JH III” value is 59 nmol/min/mg. Moreover, the “specificity constant of MsJHEH for JH III” value in [8] (ref Touhara and Prestwich, 1993) was 290000 M⁻¹ s⁻¹. The “specificity constant of Bommo-JHEH for JH III” value in experiment [9] is 77000 M⁻¹ s⁻¹.
In the case of `COc1ccc2cc(C(C#N)OC(=O)OCC3OC3(C)C)ccc2c1` (stereo not drawn) [MNiPC, cyano-(6-methoxy-naphthalen-2-yl)-methyl 3,3-dimethyl-oxiranylmethyl carbonate], in experiment [1], the “Specific Activity Hv-mEH1 with fluorescent substrates” value was determined as 3.7 ± 1.1 nmol/min/mg. In experiment [2], the “Specific Activity MsJHEH with fluorescent substrates” value turned out to be 1.3 ± 0.5 nmol/min/mg. For the same compound, the “Specific Activity hmEH with fluorescent substrates” value in [3] is less than 1.0 nmol/min/mg.
With `c1ccc([C@H]2O[C@H]2c2ccccc2)cc1` [c-SO, cis-stilbene oxide], the “Specific Activity Hv-mEH1” value in experiment [4] amounted to 45.8 ± 7.0 nmol/min/mg. For the same compound, the “Specific Activity MsJHEH” value in experiment [5] was determined as 3.7 ± 0.5 nmol/min/mg.
As for `c1ccc(CC2OC2c2ccccc2)cc1` (stereo not drawn) [t-DPPO, trans-diphenylpropene oxide], the “Specific Activity Hv-mEH1” value in experiment [4] came out at 0.1 ± 0.04 nmol/min/mg. Also, the “Specific Activity MsJHEH” value in experiment [5] is 18.3 ± 4.0 nmol/min/mg.
